Experimental data published in ChEMBL document CHEMBL5338714, “Design, synthesis and biological evaluation of biphenyl-benzamides as potent FtsZ inhibitors” (Eur J Med Chem, 2022).
In brackets after ≈: the same amount, converted by molar mass. Activity calls are given as the source filed them. The calls are words filed in the database; no cut-off is given here.

Tests used:
[1] = molecular target: T1, Cell division protein FtsZ (Staphylococcus aureus) (UniProt P0A031); assay: Inhibition of recombinant Staphylococcus aureus FtsZ assessed as FtsZ polymerization at 10 ug/ml in presence of GTP by absorbance based turbidity assay; conditions: dose 10.0 µg/ml
T1 sequence (whole entry): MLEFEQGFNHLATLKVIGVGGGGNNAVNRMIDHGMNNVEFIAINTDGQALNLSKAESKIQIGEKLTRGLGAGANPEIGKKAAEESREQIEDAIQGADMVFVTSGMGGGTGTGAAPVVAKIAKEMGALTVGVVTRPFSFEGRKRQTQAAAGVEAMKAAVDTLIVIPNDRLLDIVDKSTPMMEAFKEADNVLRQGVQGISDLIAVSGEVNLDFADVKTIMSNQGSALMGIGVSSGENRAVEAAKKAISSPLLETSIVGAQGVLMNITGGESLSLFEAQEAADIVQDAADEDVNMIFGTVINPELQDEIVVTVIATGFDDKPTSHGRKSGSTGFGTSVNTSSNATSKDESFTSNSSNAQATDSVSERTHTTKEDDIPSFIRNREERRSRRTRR
Method in brief: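 Recombinant S. aureus FtsZ (12 µM) with 1 mM GTP and compound in 50 mM Hepes, 50 mM KCl, 5 mM MgCl2. Polymerization followed continuously at 25 °C as light scattering (A340).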

[2] = Cytotoxicity against African green monkey Vero cells assessed as reduction in cell viability incubated for 72 hrs by alamar blue staining based assay; type: toxicity; conditions: chlorocebus sabaeus
Method in brief: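 Vero cells seeded at about 2 × 10^3 per well, 37 °C, 5% CO2. Compound added after 24 h and incubated 72 h. AlamarBlue (1:10 v/v) then added for 3 h in the dark, read at Ex/Em 560/590 nm. CC50 is the lowest concentration causing 50% loss of viability.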

[3] = tested on: Bacillus subtilis; assay: Antibacterial activity against Bacillus subtilis ATCC9372 assessed as bacterial growth inhibition incubated for 18 hrs by CLSI based broth microdilution method; type: functional
Method in brief: (§1)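 CLSI broth microdilution. Log-phase bacteria in Mueller Hinton broth added to 2-fold serial dilutions spanning 128 to 0.25 or 2 to 0.004 µg/mL. Incubated aerobically for 18 h at 37 °C, then OD600 read. MIC is the lowest concentration giving ≥90% growth inhibition; three independent assays.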

[4] = Metabolic stability in mouse liver microsomes assessed as compound remaining preincubated for 5 mins followed by NADPH addition measured immediately by LC/MS analysis; type: ADME, Microsome; conditions: read-out: Stability
[5] = Metabolic stability in mouse liver microsomes assessed as compound remaining preincubated for 5 mins followed by NADPH addition measured after 5 mins by LC/MS analysis; type: ADME, Microsome; conditions: time 10 min, read-out: Stability
Method in brief: (§2)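 Liver microsomes (final protein 0.75 mg/mL) with compound in 100 mM phosphate buffer pH 7.4, preincubated 5 min at 37 °C. Reaction started with NADPH regeneration system, stopped at 5, 15, 30 and 45 min with acetonitrile containing internal standard. Percent remaining measured by LC/MS, with ketanserin as reference; variation given as RSD of area ratio.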

[6] = Metabolic stability in rat liver microsomes assessed as compound remaining preincubated for 5 mins followed by NADPH addition measured after 30 mins by LC/MS analysis; type: ADME, Microsome; conditions: time 35 min, read-out: Stability; method in brief: as §2
[7] = Metabolic stability in mouse liver microsomes assessed as compound remaining preincubated for 5 mins followed by NADPH addition measured after 30 mins by LC/MS analysis; type: ADME, Microsome; conditions: time 35 min, read-out: Stability; method in brief: as §2
[8] = tested on: Escherichia coli; assay: Antibacterial activity against Escherichia coli 25922 assessed as bacterial growth inhibition incubated for 18 hrs by CLSI based broth microdilution method; type: functional; method in brief: as §1
[9] = tested on: Bacillus subtilis; assay: Antibacterial activity against Bacillus subtilis ATCC9372 assessed as reduction in bacterial count at 2 times MIC measured for 3 hrs by time kill curve assay; type: functional, organism-based
Method in brief: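 Time-kill: log-phase cultures diluted to about 10^6 CFU/mL in MHB with compound at 1×, 2×, 4× or 8× MIC (vancomycin at 2× MIC), shaken at 37 °C. Samples taken at 3, 6, 12 and 24 h, serially diluted and plated on LB agar. Colonies counted after 24 h at 37 °C; detection limit 10^3 CFU/mL.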

[10] = Metabolic stability in human liver microsomes assessed as compound remaining preincubated for 5 mins followed by NADPH addition measured after 15 mins by LC/MS analysis; type: ADME, Microsome; conditions: time 20 min, read-out: Stability; method in brief: as §2
[11] = Metabolic stability in mouse liver microsomes assessed as intrinsic clearance preincubated for 5 mins followed by NADPH addition measured upto 45 mins by LC/MS analysis; type: ADME, Microsome; conditions: time < 50 min, read-out: CLH
Method in brief: (§3)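 Liver microsomes at 0.75 mg/mL final protein, with test article and NADPH regeneration system (6 mM) in 100 mM phosphate buffer, pH 7.4. Preincubated 5 min at 37 °C, then started with NADPH. Quenched with acetonitrile containing internal standard at 5, 15, 30 and 45 min, centrifuged, and percent remaining measured by LC/MS. Ketanserin served as reference.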

[12] = Metabolic stability in rat liver microsomes assessed as intrinsic clearance preincubated for 5 mins followed by NADPH addition measured upto 45 mins by LC/MS analysis; type: ADME, Microsome; conditions: time < 50 min, read-out: CLH; method in brief: as §3
[13] = tested on: Staphylococcus aureus; assay: Bactericidal activity against Staphylococcus aureus ATCC25923 incubated for 24 hrs by broth microdilution method; type: functional
Method in brief: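 MBC from the broth microdilution plates (MHB, 2-fold dilutions). After 24 h, 5 µL aliquots from clear wells were plated on LB agar and incubated aerobically 24 h at 37 °C, then colonies counted. MBC = lowest concentration with no colonies.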

[14] = Bioavailability in ICR mouse at 5 mg/kg, po measured for 0.25 to 24 hrs by LC-MS/MS analysis; type: ADME, organism-based; conditions: in vivo, time 0.25-24 hrs
Method in brief: (§4)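 Male ICR mice dosed orally with a solution of 5% DMSO, 4% ethanol, 5% Cremophor EL and 86% water. Blood collected at 15, 30 min, 1, 2, 4, 6, 8 and 24 h; plasma stored at -20 °C. Plasma levels measured by LC-MS/MS; parameters by non-compartmental analysis, with bioavailability relative to the 1 mg/kg iv dose.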

[15] = tested on: Staphylococcus aureus; assay: Antibacterial activity against Staphylococcus aureus ATCC29213 assessed as bacterial growth inhibition incubated for 18 hrs by CLSI based broth microdilution method; type: functional; method in brief: as §1
[16] = Half life in ICR mouse at 5 mg/kg, po measured for 0.25 to 24 hrs by LC-MS/MS analysis; type: ADME, organism-based; conditions: in vivo, time 0.25-24 hrs; method in brief: as §4
[17] = Metabolic stability in human liver microsomes assessed as compound remaining preincubated for 5 mins followed by NADPH addition measured immediately by LC/MS analysis; type: ADME, Microsome; conditions: read-out: Stability; method in brief: as §2
[18] = tested on: Bacillus subtilis; assay: Selectivity ratio of MBC for Bacillus subtilis ATCC9372 to MIC for Bacillus subtilis ATCC9372; type: functional
Method in brief: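 After 24 h of broth microdilution, 5 µL from clear wells plated on LB agar and incubated aerobically for 24 h at 37 °C. MBC is the lowest concentration with no colonies. Ratio is MBC over MIC, with ≤4 taken as bactericidal and >4 as bacteriostatic.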

[19] = tested on: Staphylococcus aureus; assay: Antibacterial activity against Staphylococcus aureus ATCC25923 assessed as bacterial growth inhibition incubated for 18 hrs by CLSI based broth microdilution method; type: functional; method in brief: as §1

**Q.** For `Cc1cc(Cl)ccc1-c1cccc(COc2ccc(F)c(C(N)=O)c2F)c1`, which inhibition [1] is on record?
**A.** Active

**Q.** And the CC50 at 72 h [2]?
**A.** > 20 µg/mL

**Q.** And the MIC [3]?
**A.** 0.016 µg/mL (≈ 0.0413 µM)

**Q.** What about the remaining at 0 min [4] of the same compound?
**A.** 100%

**Q.** What about the remaining at 5 min [5] of the same compound?
**A.** 53.1%

**Q.** And the remaining at 0.5 h [6]?
**A.** 19.1%

**Q.** What about the remaining at 0.5 h [7] of the same compound?
**A.** 1.74%

**Q.** And the MIC [8]?
**A.** > 128 µg/mL

**Q.** And the Activity [9]?
**A.** Active

**Q.** What about the remaining at 0.25 h [10] of the same compound?
**A.** 86.2%

**Q.** What about the CLint scaled [11] of the same compound?
**A.** 1070 mL/min/kg

**Q.** And the CLint scaled [12]?
**A.** 183 mL/min/kg

**Q.** And the MBC [13]?
**A.** 0.25 µg/mL (≈ 0.645 µM)

**Q.** And the bioavailability [14]?
**A.** 61.2%

**Q.** What about the MIC [15] of the same compound?
**A.** 0.25 µg/mL (≈ 0.645 µM)

**Q.** What about the half-life [16] of the same compound?
**A.** 2.26 h

**Q.** And the remaining at 0 min [17]?
**A.** 100%

**Q.** And the Selectivity ratio [18]?
**A.** 4

**Q.** What about the MIC [19] of the same compound?
**A.** 0.125 µg/mL (≈ 0.322 µM)
